Test results published in ChEMBL document CHEMBL4177657, “Structure-activity relationships of 2-substituted phenyl-N-phenyl-2-oxoacetohydrazonoyl cyanides as novel antagonists of exchange proteins directly activated by cAMP (EPACs)” (Bioorg Med Chem Lett, 2017).

Experiments:
[1] = molecular target: Rap guanine nucleotide exchange factor 4 (Homo sapiens, UniProt Q8WZA2); assay: Antagonist activity at recombinant full length EPAC2 (unknown origin) assessed as inhibition of cAMP-mediated Rap1b-BODIPY GDP nucleotide exchange activity
Method in brief: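 Guanine nucleotide exchange on Rap1b loaded with bGDP, catalysed by EPAC2 in the presence of 20 μM cAMP and run across a compound dose range. Relative GEF activity is expressed as the normalized reaction rate constant.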

[2] = molecular target: T1, Rap guanine nucleotide exchange factor 3 (Homo sapiens, UniProt O95398); assay: (§1) Antagonist activity at recombinant full length EPAC1 (unknown origin) assessed as inhibition of cAMP-mediated Rap1b-BODIPY GDP nucleotide exchange activity
T1 sequence (O95398 whole entry): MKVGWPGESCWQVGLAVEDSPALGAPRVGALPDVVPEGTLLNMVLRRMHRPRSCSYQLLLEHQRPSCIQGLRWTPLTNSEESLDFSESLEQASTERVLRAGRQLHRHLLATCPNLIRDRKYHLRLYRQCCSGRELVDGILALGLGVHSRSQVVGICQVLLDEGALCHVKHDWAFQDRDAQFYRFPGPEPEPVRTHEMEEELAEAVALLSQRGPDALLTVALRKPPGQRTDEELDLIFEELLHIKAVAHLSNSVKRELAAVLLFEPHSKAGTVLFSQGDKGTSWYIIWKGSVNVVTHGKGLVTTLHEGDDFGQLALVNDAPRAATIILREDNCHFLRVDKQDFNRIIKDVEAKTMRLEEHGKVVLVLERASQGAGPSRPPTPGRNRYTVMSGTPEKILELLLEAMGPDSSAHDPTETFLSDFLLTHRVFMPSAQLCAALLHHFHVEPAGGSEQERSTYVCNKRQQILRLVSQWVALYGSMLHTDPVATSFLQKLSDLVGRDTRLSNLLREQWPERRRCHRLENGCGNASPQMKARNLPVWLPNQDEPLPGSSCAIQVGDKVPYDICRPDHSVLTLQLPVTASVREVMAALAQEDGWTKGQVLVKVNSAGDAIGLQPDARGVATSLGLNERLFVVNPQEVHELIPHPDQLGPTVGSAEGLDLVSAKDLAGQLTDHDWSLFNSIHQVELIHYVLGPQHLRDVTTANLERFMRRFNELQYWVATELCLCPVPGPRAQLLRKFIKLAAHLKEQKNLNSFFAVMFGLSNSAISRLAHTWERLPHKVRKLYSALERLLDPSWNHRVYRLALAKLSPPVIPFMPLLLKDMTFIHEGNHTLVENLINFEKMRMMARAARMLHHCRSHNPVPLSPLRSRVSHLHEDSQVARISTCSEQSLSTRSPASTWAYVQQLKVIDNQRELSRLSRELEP
Method in brief: (§2)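 Guanine nucleotide exchange on Rap1b loaded with BODIPY-GDP (Rap1b-bGDP), catalysed by EPAC1 in the presence of 20 μM cAMP. Inhibitor is tested over a dose range. GEF activity is expressed as a normalized reaction rate constant, and IC50 is taken from the dose-response curves. Values are mean ± SE, n = 3.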

[3] = molecular target: T2, Rap guanine nucleotide exchange factor 3 (Homo sapiens) (UniProt O95398); assay: as §1; method in brief: as §2
T2 sequence (whole entry): T1 sequence (O95398 whole entry)

Compound	IC50 [1] [µM]	IC50 [2] [µM]	inhibition [1]	inhibition [3]
C[C@@H]1CCc2c(cc(Br)c(F)c2Br)N1C=O	17	5.5		
CC(C)(C)c1cc(C(=O)/C(C#N)=N/Nc2cccc(Cl)c2)no1	4.4 to 8.9	9.1 to 10.8	Dose-dependent effect	Dose-dependent effect
